# Reference: ChEMBL document CHEMBL4346698, “Discovery and optimization of thienopyridine derivatives as novel urea transporter inhibitors” (Eur J Med Chem, 2019)
# Calls of active or inactive are those of the source. No cut-off for these calls is given here.
# Target: T1, Urea transporter 1 (Homo sapiens, UniProt Q13336)
# T1 sequence (Q13336 whole entry): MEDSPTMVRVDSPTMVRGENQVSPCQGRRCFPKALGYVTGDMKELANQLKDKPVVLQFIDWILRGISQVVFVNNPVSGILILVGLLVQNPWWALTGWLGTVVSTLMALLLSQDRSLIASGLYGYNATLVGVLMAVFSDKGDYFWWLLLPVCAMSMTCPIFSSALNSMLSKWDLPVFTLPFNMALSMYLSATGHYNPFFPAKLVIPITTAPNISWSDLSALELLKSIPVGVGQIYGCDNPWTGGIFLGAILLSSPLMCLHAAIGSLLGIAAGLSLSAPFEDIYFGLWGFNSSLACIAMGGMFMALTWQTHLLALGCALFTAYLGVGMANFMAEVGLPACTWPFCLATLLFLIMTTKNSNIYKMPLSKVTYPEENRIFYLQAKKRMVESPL
# Experiment: Inhibition of urea transporter B in human erythrocytes incubated for 6 mins by spectrophotometric analysis based erythrocyte lysis assay
# Format: cell-based
row,Compound,IC50
1,CC(=O)c1sc2nc3ccc(C)cc3cc2c1N,1.72 µM

# Target: T2, Urea transporter 1 (Rattus norvegicus, UniProt P97689)
# T2 sequence (P97689 whole entry): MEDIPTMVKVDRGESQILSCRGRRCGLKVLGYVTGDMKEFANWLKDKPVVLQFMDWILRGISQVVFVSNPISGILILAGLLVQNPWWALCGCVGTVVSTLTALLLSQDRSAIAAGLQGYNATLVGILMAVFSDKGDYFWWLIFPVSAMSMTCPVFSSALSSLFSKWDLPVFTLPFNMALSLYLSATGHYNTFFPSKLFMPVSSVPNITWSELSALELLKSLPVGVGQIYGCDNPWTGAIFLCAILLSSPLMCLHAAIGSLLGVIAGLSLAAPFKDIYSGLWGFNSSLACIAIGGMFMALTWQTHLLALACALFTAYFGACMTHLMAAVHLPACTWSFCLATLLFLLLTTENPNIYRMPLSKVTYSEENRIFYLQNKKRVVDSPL
# Experiment: Inhibition of urea transporter B in Sprague-Dawley rat erythrocytes incubated for 6 mins by spectrophotometric analysis based erythrocyte lysis assay
# Format: cell-based
# Procedure, shortened: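 Blood came from 8-week-old male SD rats. Erythrocytes were held at 2% hematocrit in hyperosmolar PBS with 1.25 M urea and 5 mM glucose for 2 h at ambient temperature. Compound in DMSO was added for 6 min, then the cells were diluted 1:10 into isotonic PBS. Lysis was read as A710 within 5 min and normalised to same-plate no-lysis (isotonic PBS) and full-lysis (water) controls.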
row,Compound,IC50
1,COC(=O)CNC(=O)c1sc2nc3ccc(OC)cc3cc2c1N,> 10 µM
2,COC(=O)c1sc2nc3c(C)cc(C)cc3cc2c1N,0.61 µM
3,CCOC(=O)c1sc2nc3ccc(OC)cc3cc2c1N,> 10 µM
4,COC(=O)c1sc2nc(C)ccc2c1N,1.3 µM
5,COC(=O)c1sc2nc(C)c(Br)cc2c1N,8.47 µM
6,COc1ccc2nc3sc(S(=O)(=O)N(C)C)c(N)c3cc2c1,> 10 µM
7,CC(=O)c1sc2nc3ccc(C)cc3cc2c1N,3.51 µM
8,COC(=O)c1sc2nc(C)c(N)cc2c1N,0.54 µM
9,COc1ccc2nc3sc(C(=O)O)c(N)c3cc2c1,> 10 µM
10,CNC(=O)c1cc2c(N)c(C(=O)OC)sc2nc1C,> 10 µM
11,COC(=O)c1sc2nc(C)c(NS(C)(=O)=O)cc2c1N,6.42 µM
12,COC(=O)c1sc2nc(C)c(F)cc2c1N,> 10 µM
13,COC(=O)c1sc2nc3ccc(OC)cc3cc2c1N,0.22 µM
14,COC(=O)c1sc2nc3ccc(C)cc3cc2c1N,0.23 µM
15,COC(=O)c1sc2nc(C)c(N(C)C)cc2c1N,3.75 µM
16,COC(=O)c1sc2nc3ccc(F)cc3cc2c1N,0.16 µM
17,COC(=O)c1sc2nc(C)c(C(C)=O)cc2c1N,0.91 µM
18,CCc1cc2c(N)c(C(=O)OC)sc2nc1C,0.71 µM

row,Compound,IC50
1,COC(=O)c1sc2nc(C)cc(C(F)(F)F)c2c1N,6.12 µM
2,COC(=O)c1sc2nc(C)c(NC(C)=O)cc2c1N,3.47 µM
3,CCOC(=O)c1cnc2sc(C(=O)OC)c(N)c2c1,> 10 µM
4,COC(=O)c1sc2nc(C)c([N+](=O)[O-])cc2c1N,> 10 µM
5,COC(=O)c1sc2nc(-c3ccccc3)ccc2c1N,3.36 µM
6,COC(=O)CC(=O)c1sc2nc3ccc(OC)cc3cc2c1N,> 10 µM
7,COC(=O)c1sc2nc3ccc(Br)cc3cc2c1N,0.27 µM
8,COC(=O)c1sc2nc(C)c(-c3ccccc3)cc2c1N,3.29 µM
9,COc1ccc2nc3sc(C(C)=O)c(N)c3cc2c1,1.63 µM
10,COC(=O)c1sc2nc(C)cc(C)c2c1N,2.54 µM
11,CCNC(=O)c1cc2c(N)c(C(=O)OC)sc2nc1C,> 10 µM
12,CNC(=O)c1sc2nc3ccc(OC)cc3cc2c1N,> 10 µM
13,COC(=O)c1sc2nc(C(=O)N3CCOCC3)ccc2c1N,> 10 µM
14,COC(=O)c1sc2nc3ccccc3cc2c1N,0.22 µM
15,COc1ccc2nc3sc(C(=O)N4CCOCC4)c(N)c3cc2c1,> 10 µM
16,COc1ccc2nc3sc(C(N)=O)c(N)c3cc2c1,> 10 µM
17,COC(=O)c1sc2nc(C)c(OC)cc2c1N,5.46 µM
18,COC(=O)c1sc2nc(C)c(C(=O)N3CCOCC3)cc2c1N,> 10 µM

# System: Rattus norvegicus
# Experiment: Diuretic activity in Sprague-Dawley rat assessed as increase in urine output at 100 mg/kg, sc measured after 10 hrs
# Format: functional, organism-based
# Procedure, shortened: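 SD rats housed in metabolic cages received a subcutaneous injection of 100 mg/kg in 40% 2-hydroxypropyl-β-cyclodextrin, with the vehicle alone as control. Urine output was collected for 10 h after dosing. n=5, mean + SD.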
row,Compound,Activity
1,COC(=O)c1sc2nc(C)c(N)cc2c1N,Active
